Measured values published in ChEMBL document CHEMBL3779802, “Synthesis of hybrid 4-deoxypodophyllotoxin-5-fluorouracil compounds that inhibit cellular migration and induce cell cycle arrest” (Bioorg Med Chem Lett, 2016).
Active and inactive are the calls of the source. The rule behind the calls is not given here.

Legend:
[1] = Cytotoxicity against human WI38 cells assessed as growth inhibition after 48 hrs by MTT assay; format: cell-based; details: WI-38, 48 h
Procedure, shortened: (§1)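 MTT assay with 48 h drug exposure on HeLa, A549, HCT-8 and HepG2 tumour cells and normal lung fibroblast WI-38. IC50 reported as the mean of three independent experiments.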

[2] = system: A549; assay: Cytotoxicity against human A549 cells assessed as growth inhibition after 48 hrs by MTT assay; format: functional, cell-based; details: A549, 48 h; procedure, shortened: as §1
[3] = Cytotoxicity against human HCT8 cells assessed as growth inhibition after 48 hrs by MTT assay; format: functional, cell-based; details: HCT-8, 48 h; procedure, shortened: as §1
[4] = system: HeLa; assay: Cytotoxicity against human HeLa cells assessed as growth inhibition after 48 hrs by MTT assay; format: functional, cell-based; procedure, shortened: as §1
[5] = system: HepG2; assay: Cytotoxicity against human HepG2 cells assessed as growth inhibition after 48 hrs by MTT assay; format: functional, cell-based; details: HepG2, 48 h; procedure, shortened: as §1
[6] = system: A549; assay: Induction of apoptosis in human A549 cells assessed as nuclear fragmentation at 0.3 to 1 uM after 24 hrs by DAPI staining based fluorescence microscopy; format: functional, cell-based
Procedure, shortened: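 A549 cells treated with 0, 0.3 or 1 μM for 24 h, stained with DAPI and viewed by fluorescence microscopy at 200×. Nuclei scored for fragmentation and loss of normal morphology.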

[7] = system: A549; assay: Downregulation of p-cdc2 expression in human A549 cells at 0.5 to 2 uM after 24 hrs by Western blot analysis; format: functional, cell-based
Procedure, shortened: (§2)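 Western blot for cdc2, p-cdc2 and cyclin B1 in A549 cells treated with vehicle, 0.5 or 2 μM for 24 h.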

[8] = system: A549; assay: Cell cycle arrest in human A549 cells assessed as accumulation at G2/M phase after 24 hrs by propidium iodide staining based flow cytometry; format: functional
[9] = system: A549; assay: Cell cycle arrest in human A549 cells assessed as accumulation at S phase at 0.1 uM after 24 hrs by propidium iodide staining based flow cytometry (reference value: 19.3%); format: functional
[10] = system: A549; assay: Downregulation of MMP-9 expression in human A549 cells at 0.5 to 2 uM after 24 hrs by Western blot analysis; format: functional, cell-based
[11] = system: A549; assay: Upregulation of TIMP-1 expression in human A549 cells at 0.5 to 2 uM after 24 hrs by Western blot analysis; format: functional, cell-based
[12] = system: A549; assay: Cell cycle arrest in human A549 cells assessed as accumulation at G1 phase at 0.5 uM after 24 hrs by propidium iodide staining based flow cytometry (reference value: 58.3%); format: functional
[13] = system: A549; assay: Cell cycle arrest in human A549 cells assessed as accumulation at G2/M phase at 0.1 uM after 24 hrs by propidium iodide staining based flow cytometry (reference value: 22.4%); format: functional
[14] = system: A549; assay: Antimigratory activity in human A549 cells at 1 uM after 12 hrs by crystal violet staining based transwell migration assay; format: functional; details: A549, 12 h
Procedure, shortened: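 Transwell migration of A549 cells exposed to vehicle, 0.3 or 1 μM for 12 h. Stained migrated cells imaged at 200× and counted. Inhibition expressed relative to untreated control; mean ± SD of three independent experiments.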

[15] = system: A549; assay: Upregulation of cyclinB1 expression in human A549 cells at 0.5 to 2 uM after 24 hrs by Western blot analysis; format: functional, cell-based; procedure, shortened: as §2
[16] = system: A549; assay: Upregulation of cdc2 expression in human A549 cells at 0.5 to 2 uM after 24 hrs by Western blot analysis; format: functional, cell-based; procedure, shortened: as §2
[17] = system: A549; assay: Downregulation of MMP-9 expression in human A549 cells at 0.1 to 5 uM after 24 hrs by ELISA; format: functional, cell-based
Procedure, shortened: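 MMP-9 in A549 cells measured by ELISA after 24 h exposure to 0, 0.1, 0.5, 1.5 or 5.0 μM. Mean ± SD, n = 3.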

[18] = system: A549; assay: Cell cycle arrest in human A549 cells assessed as accumulation at G1 phase at 0.1 uM after 24 hrs by propidium iodide staining based flow cytometry (reference value: 58.3%); format: functional
[19] = system: A549; assay: Cell cycle arrest in human A549 cells assessed as accumulation at S phase at 0.5 uM after 24 hrs by propidium iodide staining based flow cytometry (reference value: 19.3%); format: functional
[20] = system: A549; assay: Cell cycle arrest in human A549 cells assessed as decrease in cell level at G1 phase after 24 hrs by propidium iodide staining based flow cytometry; format: functional
[21] = system: A549; assay: Cell cycle arrest in human A549 cells assessed as accumulation at G2/M phase at 0.5 uM after 24 hrs by propidium iodide staining based flow cytometry (reference value: 22.4%); format: functional
[22] = system: A549; assay: Upregulation of TIMP-1 expression in human A549 cells at 0.1 to 5 uM after 24 hrs by ELISA; format: functional, cell-based

## COc1cc([C@@H]2c3cc4c(cc3[C@@H](O[C@@H]3O[C@@H]5CO[C@@H](C)O[C@H]5[C@H](O)[C@H]3O)[C@H]3COC(=O)[C@H]23)OCO4)cc(OC)c1O [ETOPOSIDE]
[1]
  IC50: 35.8 µM
[2]
  IC50: 23.9 µM
[3]
  IC50: 10.9 µM
[4]
  IC50: 12.1 µM
[5]
  IC50: 27.1 µM

## COc1cc([C@@H]2c3cc4c(cc3C[C@H]3COC(=O)[C@@H]32)OCO4)cc(OC)c1OC(=O)NCCCCNC(=O)Cn1cc(F)c(=O)[nH]c1=O
[1]
  IC50: 85.5 µM
[2]
  IC50: 23.9 µM
[3]
  IC50: 8.53 µM
[4]
  IC50: 9.58 µM
[5]
  IC50: 22.3 µM

## COc1cc([C@@H]2c3cc4c(cc3C[C@H]3COC(=O)[C@@H]32)OCO4)cc(OC)c1OC(=O)NCCCCCCNC(=O)Cn1cc(F)c(=O)[nH]c1=O
[1]
  IC50: 87 µM
[2]
  IC50: 0.14 µM
[3]
  IC50: 2.04 µM
[4]
  IC50: 13.2 µM
[5]
  IC50: 11.7 µM

## COc1cc([C@@H]2c3cc4c(cc3C[C@H]3COC(=O)[C@@H]32)OCO4)cc(OC)c1OC(=O)NCCCNC(=O)Cn1cc(F)c(=O)[nH]c1=O
[1]
  IC50: 109 µM
[2]
  IC50: 11.7 µM
[3]
  IC50: 5.26 µM
[4]
  IC50: 15.8 µM
[5]
  IC50: > 100 µM

## COc1cc([C@@H]2c3cc4c(cc3C[C@H]3COC(=O)[C@@H]32)OCO4)cc(OC)c1OC(=O)CCC(=O)N1CCN(C(=O)Cn2cc(F)c(=O)[nH]c2=O)CC1
[1]
  IC50: 112 µM
[2]
  IC50: 1.35 µM
[3]
  IC50: 9.01 µM
[4]
  IC50: 15 µM
[5]
  IC50: 11.5 µM

## O=c1[nH]cc(F)c(=O)[nH]1 [FLUOROURACIL]
[1]
  IC50: 38.9 µM
[3]
  IC50: 32.3 µM
[5]
  IC50: 41.6 µM

## COc1cc([C@@H]2c3cc4c(cc3C[C@H]3COC(=O)[C@@H]32)OCO4)cc(OC)c1OC(=O)CCC(=O)NCCCCCCNC(=O)Cn1cc(F)c(=O)[nH]c1=O
[1]
  IC50: 114 µM
[6]
  Activity: Active
[2]
  IC50: 0.27 µM
[3]
  IC50: 1.01 µM
[7]
  Activity: Active
[8]
  Activity: Dose-dependent effect
[9]
  Activity: 45.1%
[10]
  Activity: Active
[11]
  Activity: Active
[12]
  Activity: 0.1%
[13]
  Activity: 47.2%
[14]
  inhibition at 1 µM: 47%
[4]
  IC50: 4.03 µM
[15]
  Activity: Active
[16]
  Activity: Active
[17]
  Activity: Active
[18]
  Activity: 7.7%
[5]
  IC50: 0.45 µM
[19]
  Activity: 35.4%
[20]
  Activity: Dose-dependent effect
[21]
  Activity: 64.5%
[22]
  Activity: Active

## COc1cc([C@@H]2c3cc4c(cc3C[C@H]3COC(=O)[C@@H]32)OCO4)cc(OC)c1OC(=O)N1CCN(C(=O)Cn2cc(F)c(=O)[nH]c2=O)CC1
[1]
  IC50: 121 µM
[2]
  IC50: 2.41 µM
[3]
  IC50: 17.6 µM
[4]
  IC50: 11.2 µM
[5]
  IC50: 14.3 µM

## COc1cc([C@@H]2c3cc4c(cc3C[C@H]3COC(=O)[C@@H]32)OCO4)cc(OC)c1OC(=O)N1CCN(CCCCn2cc(F)c(=O)[nH]c2=O)CC1
[1]
  IC50: 104 µM
[2]
  IC50: 2.14 µM
[3]
  IC50: 9.18 µM
[4]
  IC50: 13.2 µM
[5]
  IC50: 20.2 µM

## COc1cc([C@@H]2c3cc4c(cc3C[C@H]3COC(=O)[C@@H]32)OCO4)cc(OC)c1O [4'-DEMETHYLDEOXYPODOPHYLLOTOXIN]
[1]
  IC50: 78.5 µM
[2]
  IC50: 3.9 µM
[3]
  IC50: 9.81 µM
[5]
  IC50: 16.5 µM
